Test results taken from ChEMBL document CHEMBL5724801, “EUbOPEN Chemogenomics Library - Multiplex” (2024).
Where “and” joins values, the source holds several entries; their conditions need not be identical. Identical values can stand only once.

Tested on: U2OS
Assay: Multiplex assay against U2OS
Type: toxicity, cell-based
Conditions: human
In short: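 Imaging took place on a CQ1 microscope at 37°C and 5% CO2 once compound had been added to live cells stained at seeding with Hoechst33342, BioTracker Green Microtubule Cytoskeleton Dye, MitoTracker Red and Annexin V Alexa Fluor 680. CellPathfinder machine-learning gating classed cells as Hoechst high-intensity objects or normal cells, classed normal cells as having healthy, pyknosed or fragmented nuclei, and classed pyknosed cells as mitotic or apoptotic. Tubulin, mitochondrial-mass and membrane-permeability phenotypes are per cents of the healthy-nucleus cells.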

[1] = 12 h, 1 µM, compound concentration 1 uM
[2] = 12 h, 10 µM, compound concentration 10 uM
[3] = 24 h, 1 µM, compound concentration 1 uM
[4] = 24 h, 10 µM, compound concentration 10 uM
[5] = 48 h, 1 µM, compound concentration 1 uM
[6] = 48 h, 10 µM, compound concentration 10 uM

`Cc1cc(=O)n(C)c2cc(N3C(=O)CC[C@H](NS(=O)(=O)CC(C)C)[C@H]3c3ccc(Cl)cc3)ccc12` was tested, and the “Population Apoptotic (%)” value [1] was 87% and 63%, the “Population Fragmented Nuclei (%)” value [1] was 24% and 21% and the “Population Healthy Nuclei (%)” value [1] was 66% and 68%. For the same compound, the “Population Hoechst High Intensity Objects (%)” value [1] was 3% and 1%, the “Population Membrane Permeable-Phenotype (%)” value [1] was 3% and 2% and the “Population Mitochondria Different-Phenotype (%)” value [1] was 1% and 2%. The “Population Mitotic Cells (%)” value [1] was 12% and 36%, the “Population Normal (%)” value [1] was 96% and 98% and the “Population Pyknosed Nuclei (%)” value [1] was 9% and 10%. For the same compound, the “Population Tubulin-Different-Phenotype (%)” value [1] was 1%, the “Total Cell Count” value [1] was 263 and 110 and the “Population Apoptotic (%)” value [2] was 57%. The “Population Fragmented Nuclei (%)” value [2] was 21% and 16%, the “Population Healthy Nuclei (%)” value [2] was 55% and 60% and the “Population Hoechst High Intensity Objects (%)” value [2] was 5% and 3%. For the same compound, the “Population Membrane Permeable-Phenotype (%)” value [2] was 63% and 35%, the “Population Mitochondria Different-Phenotype (%)” value [2] was 44% and 68% and the “Population Mitotic Cells (%)” value [2] was 42%. For the same compound, the “Population Normal (%)” value [2] was 94% and 96%, the “Population Pyknosed Nuclei (%)” value [2] was 23% and the “Population Tubulin-Different-Phenotype (%)” value [2] was 65% and 60%. For the same compound, the “Total Cell Count” value [2] was 240 and 83, the “Population Apoptotic (%)” value [3] was 74% and 82% and the “Population Fragmented Nuclei (%)” value [3] was 20% and 18%. The “Population Healthy Nuclei (%)” value [3] was 68% and 69%, the “Population Hoechst High Intensity Objects (%)” value [3] was 3% and 1% and the “Population Membrane Permeable-Phenotype (%)” value [3] was 6% and 9%. For the same compound, the “Population Mitochondria Different-Phenotype (%)” value [3] was 3% and 2%, the “Population Mitotic Cells (%)” value [3] was 25% and 17% and the “Population Normal (%)” value [3] was 96% and 98%. The “Population Pyknosed Nuclei (%)” value [3] was 11%, the “Population Tubulin-Different-Phenotype (%)” value [3] was 4% and 6% and the “Total Cell Count” value [3] was 322 and 146. For the same compound, the “Population Apoptotic (%)” value [4] was 71% and 81%, the “Population Fragmented Nuclei (%)” value [4] was 20% and 26% and the “Population Healthy Nuclei (%)” value [4] was 56% and 62%. The “Population Hoechst High Intensity Objects (%)” value [4] was 5% and 2%, the “Population Membrane Permeable-Phenotype (%)” value [4] was 25% and 36% and the “Population Mitochondria Different-Phenotype (%)” value [4] was 40% and 59%. The “Population Mitotic Cells (%)” value [4] was 28% and 18%, the “Population Normal (%)” value [4] was 94% and 97% and the “Population Pyknosed Nuclei (%)” value [4] was 23% and 10%. For the same compound, the “Population Tubulin-Different-Phenotype (%)” value [4] was 28% and 50%, the “Total Cell Count” value [4] was 262 and 108 and the “Population Apoptotic (%)” value [5] was 77% and 95%. For the same compound, the “Population Fragmented Nuclei (%)” value [5] was 14% and 15%, the “Population Healthy Nuclei (%)” value [5] was 73% and the “Population Hoechst High Intensity Objects (%)” value [5] was 1%. The “Population Membrane Permeable-Phenotype (%)” value [5] was 4% and 6%, the “Population Mitochondria Different-Phenotype (%)” value [5] was 3% and 5% and the “Population Normal (%)” value [5] was 98%. For the same compound, the “Population Pyknosed Nuclei (%)” value [5] was 11% and 10%, the “Population Tubulin-Different-Phenotype (%)” value [5] was 2% and 4% and the “Total Cell Count” value [5] was 508 and 199. The “Population Apoptotic (%)” value [6] was 84% and 71%, the “Population Fragmented Nuclei (%)” value [6] was 25% and 21% and the “Population Healthy Nuclei (%)” value [6] was 51% and 60%. The “Population Hoechst High Intensity Objects (%)” value [6] was 6% and 5%, the “Population Membrane Permeable-Phenotype (%)” value [6] was 15% and 30% and the “Population Mitochondria Different-Phenotype (%)” value [6] was 15% and 35%. The “Population Mitotic Cells (%)” value [6] was 15% and 28%, the “Population Normal (%)” value [6] was 93% and 94% and the “Population Pyknosed Nuclei (%)” value [6] was 22% and 18%. For the same compound, the “Population Tubulin-Different-Phenotype (%)” value [6] was 10% and 23% and the “Total Cell Count” value [6] was 331 and 120.

`C[C@H](NC(=O)CNC(=O)c1cccc(Cl)c1)c1ccccc1` was tested, and the “Population Apoptotic (%)” value [1] was 78% and 71%, the “Population Fragmented Nuclei (%)” value [1] was 26% and 20% and the “Population Healthy Nuclei (%)” value [1] was 61% and 68%. For the same compound, the “Population Hoechst High Intensity Objects (%)” value [1] was 3%, the “Population Membrane Permeable-Phenotype (%)” value [1] was 6% and 8% and the “Population Mitochondria Different-Phenotype (%)” value [1] was 4% and 2%. For the same compound, the “Population Mitotic Cells (%)” value [1] was 21% and 28%, the “Population Normal (%)” value [1] was 96% and the “Population Pyknosed Nuclei (%)” value [1] was 12% and 11%. For the same compound, the “Population Tubulin-Different-Phenotype (%)” value [1] was 2%, the “Total Cell Count” value [1] was 242 and 124 and the “Population Apoptotic (%)” value [2] was 68% and 66%. For the same compound, the “Population Fragmented Nuclei (%)” value [2] was 24% and 13%, the “Population Healthy Nuclei (%)” value [2] was 63% and 82% and the “Population Hoechst High Intensity Objects (%)” value [2] was 2% and 0%. The “Population Membrane Permeable-Phenotype (%)” value [2] was 9% and 2%, the “Population Mitochondria Different-Phenotype (%)” value [2] was 3% and the “Population Mitotic Cells (%)” value [2] was 31% and 33%. For the same compound, the “Population Normal (%)” value [2] was 97% and 100%, the “Population Pyknosed Nuclei (%)” value [2] was 11% and 4% and the “Population Tubulin-Different-Phenotype (%)” value [2] was 4% and 2%. The “Total Cell Count” value [2] was 198 and 150, the “Population Apoptotic (%)” value [3] was 79% and 88% and the “Population Fragmented Nuclei (%)” value [3] was 19%. For the same compound, the “Population Healthy Nuclei (%)” value [3] was 71% and 69%, the “Population Hoechst High Intensity Objects (%)” value [3] was 2% and the “Population Membrane Permeable-Phenotype (%)” value [3] was 7% and 4%. For the same compound, the “Population Mitochondria Different-Phenotype (%)” value [3] was 2% and 4%, the “Population Mitotic Cells (%)” value [3] was 20% and 11% and the “Population Normal (%)” value [3] was 97%. The “Population Pyknosed Nuclei (%)” value [3] was 8% and 10%, the “Population Tubulin-Different-Phenotype (%)” value [3] was 2% and 0% and the “Total Cell Count” value [3] was 275 and 168. The “Population Apoptotic (%)” value [4] was 90% and 71%, the “Population Fragmented Nuclei (%)” value [4] was 24% and 12% and the “Population Healthy Nuclei (%)” value [4] was 61% and 83%. The “Population Hoechst High Intensity Objects (%)” value [4] was 1%, the “Population Membrane Permeable-Phenotype (%)” value [4] was 6% and 4% and the “Population Mitochondria Different-Phenotype (%)” value [4] was 4% and 2%. For the same compound, the “Population Normal (%)” value [4] was 98%, the “Population Pyknosed Nuclei (%)” value [4] was 13% and 3% and the “Population Tubulin-Different-Phenotype (%)” value [4] was 2% and 3%. The “Total Cell Count” value [4] was 239 and 189, the “Population Apoptotic (%)” value [5] was 74% and 100% and the “Population Fragmented Nuclei (%)” value [5] was 18% and 17%. For the same compound, the “Population Healthy Nuclei (%)” value [5] was 71% and 70%, the “Population Hoechst High Intensity Objects (%)” value [5] was 3% and 2% and the “Population Membrane Permeable-Phenotype (%)” value [5] was 6% and 4%. For the same compound, the “Population Mitochondria Different-Phenotype (%)” value [5] was 3%, the “Population Mitotic Cells (%)” value [5] was 25% and 0% and the “Population Normal (%)” value [5] was 96% and 97%. The “Population Pyknosed Nuclei (%)” value [5] was 10% and 11%, the “Population Tubulin-Different-Phenotype (%)” value [5] was 1% and 2% and the “Total Cell Count” value [5] was 401 and 205. The “Population Apoptotic (%)” value [6] was 81% and 100%, the “Population Fragmented Nuclei (%)” value [6] was 19% and 12% and the “Population Healthy Nuclei (%)” value [6] was 73% and 80%. The “Population Hoechst High Intensity Objects (%)” value [6] was 2% and 1%, the “Population Membrane Permeable-Phenotype (%)” value [6] was 6% and 4% and the “Population Mitochondria Different-Phenotype (%)” value [6] was 2% and 1%. For the same compound, the “Population Mitotic Cells (%)” value [6] was 18% and 0%, the “Population Normal (%)” value [6] was 97% and 98% and the “Population Pyknosed Nuclei (%)” value [6] was 7%. The “Population Tubulin-Different-Phenotype (%)” value [6] was 4% and 1% and the “Total Cell Count” value [6] was 311 and 279.

For `Cn1cc(C(=O)OCC2CCN(CCNS(C)(=O)=O)CC2)c2ccccc21`, the “Population Apoptotic (%)” value [1] was 73% and 77%, the “Population Fragmented Nuclei (%)” value [1] was 27% and 20% and the “Population Healthy Nuclei (%)” value [1] was 63% and 71%. The “Population Hoechst High Intensity Objects (%)” value [1] was 3% and 0%, the “Population Membrane Permeable-Phenotype (%)” value [1] was 7% and 13% and the “Population Mitochondria Different-Phenotype (%)” value [1] was 4% and 5%. For the same compound, the “Population Mitotic Cells (%)” value [1] was 26% and 22%, the “Population Normal (%)” value [1] was 96% and 100% and the “Population Pyknosed Nuclei (%)” value [1] was 8%. The “Population Tubulin-Different-Phenotype (%)” value [1] was 5% and 6%, the “Total Cell Count” value [1] was 226 and 110 and the “Population Apoptotic (%)” value [2] was 53% and 57%. For the same compound, the “Population Fragmented Nuclei (%)” value [2] was 36% and 18%, the “Population Healthy Nuclei (%)” value [2] was 58% and 76% and the “Population Hoechst High Intensity Objects (%)” value [2] was 0% and 1%. For the same compound, the “Population Membrane Permeable-Phenotype (%)” value [2] was 10% and 17%, the “Population Mitochondria Different-Phenotype (%)” value [2] was 5% and 13% and the “Population Mitotic Cells (%)” value [2] was 46% and 42%. For the same compound, the “Population Normal (%)” value [2] was 99% and 98%, the “Population Pyknosed Nuclei (%)” value [2] was 5% and the “Population Tubulin-Different-Phenotype (%)” value [2] was 5% and 9%. For the same compound, the “Total Cell Count” value [2] was 252 and 137, the “Population Apoptotic (%)” value [3] was 95% and 100% and the “Population Fragmented Nuclei (%)” value [3] was 26% and 17%. For the same compound, the “Population Healthy Nuclei (%)” value [3] was 65% and 78%, the “Population Hoechst High Intensity Objects (%)” value [3] was 2% and 0% and the “Population Membrane Permeable-Phenotype (%)” value [3] was 4% and 10%. The “Population Mitochondria Different-Phenotype (%)” value [3] was 2% and 5%, the “Population Mitotic Cells (%)” value [3] was 4% and 0% and the “Population Normal (%)” value [3] was 97% and 100%. For the same compound, the “Population Pyknosed Nuclei (%)” value [3] was 8% and 4%, the “Population Tubulin-Different-Phenotype (%)” value [3] was 3% and 6% and the “Total Cell Count” value [3] was 263 and 144. The “Population Apoptotic (%)” value [4] was 92% and 64%, the “Population Fragmented Nuclei (%)” value [4] was 33% and 16% and the “Population Healthy Nuclei (%)” value [4] was 61% and 73%. The “Population Hoechst High Intensity Objects (%)” value [4] was 2% and 1%, the “Population Membrane Permeable-Phenotype (%)” value [4] was 11% and 12% and the “Population Mitochondria Different-Phenotype (%)” value [4] was 5% and 8%. The “Population Normal (%)” value [4] was 97% and 98%, the “Population Pyknosed Nuclei (%)” value [4] was 4% and 9% and the “Population Tubulin-Different-Phenotype (%)” value [4] was 4% and 8%. For the same compound, the “Total Cell Count” value [4] was 281 and 150, the “Population Apoptotic (%)” value [5] was 91% and 57% and the “Population Fragmented Nuclei (%)” value [5] was 20% and 13%. For the same compound, the “Population Healthy Nuclei (%)” value [5] was 69% and 75%, the “Population Hoechst High Intensity Objects (%)” value [5] was 1% and 2% and the “Population Membrane Permeable-Phenotype (%)” value [5] was 8% and 6%. For the same compound, the “Population Mitochondria Different-Phenotype (%)” value [5] was 3% and 5%, the “Population Normal (%)” value [5] was 98% and 97% and the “Population Pyknosed Nuclei (%)” value [5] was 9% and 10%. For the same compound, the “Population Tubulin-Different-Phenotype (%)” value [5] was 5% and 4%, the “Total Cell Count” value [5] was 372 and 182 and the “Population Apoptotic (%)” value [6] was 88% and 75%. For the same compound, the “Population Healthy Nuclei (%)” value [6] was 58% and 79%, the “Population Hoechst High Intensity Objects (%)” value [6] was 1% and 3% and the “Population Membrane Permeable-Phenotype (%)” value [6] was 9% and 13%. For the same compound, the “Population Mitochondria Different-Phenotype (%)” value [6] was 4% and 6%, the “Population Mitotic Cells (%)” value [6] was 11% and 25% and the “Population Normal (%)” value [6] was 98% and 97%. The “Population Pyknosed Nuclei (%)” value [6] was 10%, the “Population Tubulin-Different-Phenotype (%)” value [6] was 7% and 5% and the “Total Cell Count” value [6] was 341 and 200.
